Assay results from ChEMBL document CHEMBL1125539 (J Med Chem, 1992).
pIC50: −log10 of the molar value.

What was measured:
[1] = Growth inhibition of aerobic chinese hamster ovary fibroblast AA8 cell line using an exposure time of 18 hours; assay type: functional, cell-based; details: Cricetulus griseus, CHO-AA8, 18 h
Summary of the method: (§1)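 Log-phase CHO monolayers in 96-well trays seeded at 200 (AA8; text prints "A48") or 300 (UV4) cells/well in Alpha MEM + 10% FCS, grown 24 h, then exposed aerobically 18 h to five 2-fold serial dilutions in duplicate.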

[2] = Growth inhibition of aerobic chinese hamster ovary fibroblast UV4 cells using an exposure time of 18 hours; assay type: functional, cell-based; details: Cricetulus griseus, UV4, 18 h; summary of the method: as §1
Cricetulus griseus = organism: Cricetulus griseus; experiment: Hypersensitivity factor was defined as the ratio of IC50(AA8) to IC50(UV4); assay type: functional
[3] = Hypoxic selectivity was measured as product of concentration and exposure time needed to reduce cell survival to 10% of control using UV4 cells at 10e6 /mL in the clonogenic assay; assay type: functional, Cricetulus griseus
Summary of the method: (§2)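 Magnetically stirred 10-mL suspensions of late-log UV4 cells (10^6/mL), gassed continuously with 5% CO2 in air or N2. Cells and drug in medium pre-equilibrated 60 min under that gas before mixing. Samples removed periodically up to 8 h for clonogenic survival. CT10 = concentration (μM) × time (h) for 10% survival; ratio = CT10(air)/CT10(N2), using concentrations giving similar kill rates.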

[4] = CT10 ratio defined as ratio of CT10 (air) to that of CT10 (nitrogen)); assay type: functional; summary of the method: as §2

SMILES	pIC50 [1]	pIC50 [2]	HF (Cricetulus griseus)	CT10 [3]	CT10 ratio [4]
NC(=O)c1cc(N(CCO)CCO)c([N+](=O)[O-])cc1[N+](=O)[O-]	2.21	2.23	1.1	>35000 µM·h	–
CN(C)CCNC(=O)c1cc(N(CCCl)CCCl)c([N+](=O)[O-])cc1[N+](=O)[O-]	3.59	4.17	4.2	1080 µM·h	70 air/N2
O=C(c1cc([N+](=O)[O-])ccc1N(CCO)CCO)N1CCOCC1	1.98	2.08	1.3	–	–
CN(C)CCNC(=O)c1cc([N+](=O)[O-])ccc1N(CCCl)CCCl	3.68	5.24	40	78 µM·h	1.5 air/N2
O=C(c1cc([N+](=O)[O-])ccc1N(CCCl)CCCl)N1CCOCC1	< 3.30	4.17	> 7	2325 µM·h	1.15 air/N2
CN(C)CCNC(=O)c1cc([N+](=O)[O-])ccc1N(CCO)CCO	2.17	2.40	1.1	–	–
O=[N+]([O-])c1ccc(N(CCO)CCO)c([N+](=O)[O-])c1	3.53	3.55	0.9	–	–
O=C(c1cc(N2CC2)c([N+](=O)[O-])cc1[N+](=O)[O-])N1CCOCC1	3.16	5.57	330	50 µM·h	1.7 air/N2
O=C(c1cc(N(CCCl)CCCl)c([N+](=O)[O-])cc1[N+](=O)[O-])N1CCOCC1	3.59	4.92	23	156 µM·h	1.3 air/N2
CN(C)CCNC(=O)c1cc(N(CCCl)CCCl)ccc1[N+](=O)[O-]	2.94	4.14	12	465 µM·h	2.3 air/N2
NC(=O)c1cc(N2CC2)c([N+](=O)[O-])cc1[N+](=O)[O-] [TRETAZICAR]	3.25	4.93	50	–	3.6 air/N2
O=C(c1cc(N(CCCl)CCCl)ccc1[N+](=O)[O-])N1CCOCC1	3.61	4.82	19	450 µM·h	1 air/N2
O=C(c1cc(N(CCO)CCO)ccc1[N+](=O)[O-])N1CCOCC1	1.95	2.04	1	–	–
NC(=O)c1cc(N(CCCl)CCCl)c([N+](=O)[O-])cc1[N+](=O)[O-]	3.33	3.97	6.8	2700 µM·h	60 air/N2
CN(C)CCNC(=O)c1cccc(N(CCCl)CCCl)c1	4.96	6.57	44	–	–
O=C(c1cc(N(CCO)CCO)c([N+](=O)[O-])cc1[N+](=O)[O-])N1CCOCC1	2.53	2.59	1.1	–	–
CN(C)CCNC(=O)c1cc(N(CCO)CCO)ccc1[N+](=O)[O-]	1.88	2.10	1.6	11300 µM·h	0.95 air/N2
O=[N+]([O-])c1ccc(N(CCO)CCO)cc1	2.49	2.53	1.1	–	–
CN(C)CCNC(=O)c1cc(N(CCO)CCO)c([N+](=O)[O-])cc1[N+](=O)[O-]	2.39	2.51	1.4	–	–
